Common to all, as to format: functional
Test [1] has as its system Staphylococcus aureus. Briefly: Antibacterial activity against Staphylococcus aureus ATCC 25923 after 24 hrs by twofold serial dilution technique. A digest of the protocol: (§1)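 Broth microdilution in Mueller-Hinton broth. Isolates were subcultured overnight on MHA at 37 °C and passaged at least twice. McFarland 0.5 cultures […] were diluted to 10⁵ cfu/ml, giving 10⁴ cfu/ml per well, over two-fold compound dilutions. Plates were incubated at 37 °C in a humid chamber for 24 h. MIC was the lowest concentration completely inhibiting macroscopic growth. Triplicate per run.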

Another test deals with Pichia kudriavzevii. Put plainly: Antifungal activity against Candida krusei ATCC 6258 after 48 hrs by twofold serial dilution technique. To be noted: ATCC 6258, 48 h. A digest of the protocol:
(§2)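 Yeasts were subcultured on SDA at 35 °C for 24-48 h and passaged twice. Broth microdilution followed CLSI M27-A in RPMI-1640 with L-glutamine, MOPS-buffered to pH 7. Inoculum was McFarland 0.5 (10⁶ cfu/ml) diluted to 10⁴ cfu/ml, giving 10³ cfu/ml per well. Incubated at 35 °C in a humid chamber and read at 48 h as the lowest concentration with no macroscopic growth. Triplicate per run.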

Test [2] concerns Escherichia coli. Put plainly: Antibacterial activity against Escherichia coli ATCC 25922 after 24 hrs by twofold serial dilution technique. The method, boiled down:
as §1

Test [3] relates to Bacillus subtilis. Briefly: Antibacterial activity against ceftriaxone-resistant Bacillus subtilis isolate after 24 hrs by twofold serial dilution technique. The method, boiled down: (§3)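 Broth microdilution in Mueller-Hinton broth. Strains were subcultured overnight on MHA at 37 °C and passaged at least twice. McFarland 0.5 cultures […] were diluted to 10⁵ cfu/ml, giving 10⁴ cfu/ml per well, against two-fold dilutions from 1000 to 0.06. Solvent and medium controls were included. Plates were held at 37 °C in a humid chamber for 24 h, in triplicate. MIC is the lowest concentration with no macroscopic growth.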

Test [4] has as its system Staphylococcus aureus. Put plainly: Antibacterial activity against methicillin-resistant Staphylococcus aureus isolate after 24 hrs by twofold serial dilution technique. A digest of the protocol: as §3
For test [5], the system named is Bacillus subtilis. Briefly: Antibacterial activity against Bacillus subtilis ATCC 6633 after 24 hrs by twofold serial dilution technique. A digest of the protocol:
as §3

The subject of test [6] is Candida albicans. Put plainly: Antifungal activity against biofilm-positive Candida albicans isolate after 48 hrs by twofold serial dilution technique. A digest of the protocol:
as §2

For test [7], the system named is Klebsiella pneumoniae. Briefly: Antibacterial activity against Klebsiella pneumoniae isolate containing extended spectrum beta lactamase after 24 hrs by twofold serial dilution technique. A digest of the protocol:
as §1

Test [8] deals with Candida albicans. Briefly: Antifungal activity against Candida albicans ATCC 10231 after 48 hrs by twofold serial dilution technique. The conditions noted are these: ATCC 10231, 48 h. The method, boiled down: as §2
Test [9] concerns Pseudomonas aeruginosa. Put plainly: Antibacterial activity against Pseudomonas aeruginosa […] after 24 hrs by twofold serial dilution technique. The method, boiled down: as §1
The test system of test [10] is Escherichia coli. Briefly: Antibacterial activity against Escherichia coli isolate containing extended spectrum beta lactamase after 24 hrs by twofold serial dilution technique. The method, boiled down:
as §1

Test [11] concerns Pseudomonas aeruginosa. Briefly: Antibacterial activity against gentamicin-resistant Pseudomonas aeruginosa isolate after 24 hrs by twofold serial dilution technique. The method, boiled down: as §3
Test [12] deals with Klebsiella pneumoniae. Briefly: Antibacterial activity against Klebsiella pneumoniae RSHM 574 after 24 hrs by twofold serial dilution technique. The method, boiled down: as §1

In brackets after ≈: the same amount, converted by molar mass.

For `CCc1ccc(-c2nc3cc(NC(=O)c4cc5ccccc5o4)ccc3o2)cc1`, the MIC with Staphylococcus aureus [1] (ATCC 25923, 24 h) came to 125 µg/mL (≈ 327 µM); in the test on Pichia kudriavzevii it was 125 µg/mL (≈ 327 µM); with Escherichia coli [2] (ATCC 25922, 24 h) it was 62.5 µg/mL (≈ 163 µM); with Bacillus subtilis [3], 125 µg/mL (≈ 327 µM); in the test with Staphylococcus aureus [4], 62.5 µg/mL (≈ 163 µM); against Bacillus subtilis [5] (ATCC 6633, 24 h) it was 500 µg/mL (≈ 1310 µM). The MIC in the test with Candida albicans [6] came to 62.5 µg/mL (≈ 163 µM); in the test on Klebsiella pneumoniae [7] it was 125 µg/mL (≈ 327 µM); against Candida albicans [8] it was 62.5 µg/mL (≈ 163 µM); with Pseudomonas aeruginosa [9], 62.5 µg/mL (≈ 163 µM); in the test with Escherichia coli [10], 125 µg/mL (≈ 327 µM); against Pseudomonas aeruginosa [11], 62.5 µg/mL (≈ 163 µM). For the same compound, the MIC in the test with Klebsiella pneumoniae [12] came to 62.5 µg/mL (≈ 163 µM).
With `O=C(Nc1ccc2oc(-c3ccccc3)nc2c1)c1cc2ccccc2o1`, the MIC against Staphylococcus aureus [1] (ATCC 25923, 24 h) came out at 62.5 µg/mL (≈ 176 µM); in the test with Pichia kudriavzevii, 62.5 µg/mL (≈ 176 µM); in the test with Escherichia coli [2] (ATCC 25922, 24 h) it was 62.5 µg/mL (≈ 176 µM); against Bacillus subtilis [3] it was 250 µg/mL (≈ 705 µM); in the test on Staphylococcus aureus [4], 62.5 µg/mL (≈ 176 µM); against Bacillus subtilis [5] (ATCC 6633, 24 h), 125 µg/mL (≈ 353 µM). Also, the MIC is 62.5 µg/mL (≈ 176 µM) against Candida albicans [6]; 125 µg/mL (≈ 353 µM) in the test with Klebsiella pneumoniae [7]; 62.5 µg/mL (≈ 176 µM) against Candida albicans [8]; 62.5 µg/mL (≈ 176 µM) against Pseudomonas aeruginosa [9]; 125 µg/mL (≈ 353 µM) against Escherichia coli [10]; 62.5 µg/mL (≈ 176 µM) against Pseudomonas aeruginosa [11]. The same compound had an MIC against Klebsiella pneumoniae [12] of 62.5 µg/mL (≈ 176 µM).
Turning to `OC(Cn1cncn1)(Cn1cncn1)c1ccc(F)cc1F` [FLUCONAZOLE], the MIC amounted to 15.6 µg/mL (≈ 51 µM) against Pichia kudriavzevii, 0.48 µg/mL (≈ 1.57 µM) in the test with Candida albicans [6] and 1.9 µg/mL (≈ 6.2 µM) in the test with Candida albicans [8].
For `C[C@@H]1[C@H](O)[C@@H](C)/C=C/C=C/C=C/C=C/C=C/C=C/C=C/[C@H](O[C@@H]2O[C@H](C)[C@@H](O)[C@H](N)[C@@H]2O)C[C@@H]2O[C@](O)(C[C@@H](O)C[C@@H](O)[C@H](O)CC[C@@H](O)C[C@@H](O)CC(=O)O[C@H]1C)C[C@H](O)[C@H]2C(=O)O` [AMPHOTERICIN B] the same measures were 1.9 µg/mL (≈ 2.06 µM), 0.24 µg/mL (≈ 0.26 µM) and 0.48 µg/mL (≈ 0.519 µM).
For the compound `O=C(Nc1ccc2oc(Cc3ccccc3)nc2c1)c1cc2ccccc2o1`, the MIC against Staphylococcus aureus [1] (ATCC 25923, 24 h) was 125 µg/mL (≈ 339 µM); in the test on Pichia kudriavzevii it was 31.2 µg/mL (≈ 84.8 µM); in the test with Escherichia coli [2] (ATCC 25922, 24 h), 62.5 µg/mL (≈ 170 µM); with Bacillus subtilis [3], 125 µg/mL (≈ 339 µM); with Staphylococcus aureus [4] it was 62.5 µg/mL (≈ 170 µM); against Bacillus subtilis [5] (ATCC 6633, 24 h) it was 125 µg/mL (≈ 339 µM). Besides, the MIC was 31.2 µg/mL (≈ 84.8 µM) against Candida albicans [6]; 62.5 µg/mL (≈ 170 µM) against Klebsiella pneumoniae [7]; 62.5 µg/mL (≈ 170 µM) against Candida albicans [8]; 31.2 µg/mL (≈ 84.8 µM) in the test on Pseudomonas aeruginosa [9]; 62.5 µg/mL (≈ 170 µM) with Escherichia coli [10]; 62.5 µg/mL (≈ 170 µM) against Pseudomonas aeruginosa [11]. In the test on Klebsiella pneumoniae [12], this compound yielded an MIC of 62.5 µg/mL (≈ 170 µM).
Turning to `O=C(Nc1ccc2oc(-c3ccc(F)cc3)nc2c1)c1cc2ccccc2o1`, the MIC in the test with Staphylococcus aureus [1] (ATCC 25923, 24 h) amounted to 125 µg/mL (≈ 336 µM); against Pichia kudriavzevii, 125 µg/mL (≈ 336 µM); against Escherichia coli [2] (ATCC 25922, 24 h) it was 62.5 µg/mL (≈ 168 µM); in the test with Bacillus subtilis [3] it was 125 µg/mL (≈ 336 µM); against Staphylococcus aureus [4], 31.2 µg/mL (≈ 83.9 µM); with Bacillus subtilis [5] (ATCC 6633, 24 h), 500 µg/mL (≈ 1340 µM). In addition, the MIC came out at 62.5 µg/mL (≈ 168 µM) against Candida albicans [6]; 125 µg/mL (≈ 336 µM) in the test on Klebsiella pneumoniae [7]; 62.5 µg/mL (≈ 168 µM) in the test on Candida albicans [8]; 31.2 µg/mL (≈ 83.9 µM) against Pseudomonas aeruginosa [9]; 125 µg/mL (≈ 336 µM) against Escherichia coli [10]; 62.5 µg/mL (≈ 168 µM) in the test with Pseudomonas aeruginosa [11]. In the test on Klebsiella pneumoniae [12], this compound gave an MIC of 62.5 µg/mL (≈ 168 µM).
For GENTAMICIN, the MIC against Staphylococcus aureus [1] worked out at 0.48 µg/mL; against Escherichia coli [2] it was 0.48 µg/mL; against Bacillus subtilis [3], 0.12 µg/mL; against Staphylococcus aureus [4], 7.8 µg/mL; in the test with Bacillus subtilis [5] it was 0.24 µg/mL; in the test with Klebsiella pneumoniae [7], 7.8 µg/mL. Moreover, the MIC against Pseudomonas aeruginosa [9] amounted to 31.2 µg/mL; against Escherichia coli [10], 15.6 µg/mL; against Pseudomonas aeruginosa [11], 62.5 µg/mL; against Klebsiella pneumoniae [12], 0.24 µg/mL.
`O=C(Nc1ccc2oc(Cc3ccc(Br)cc3)nc2c1)c1cc2ccccc2o1`: the MIC was determined as 125 µg/mL (≈ 279 µM) with Staphylococcus aureus [1] (ATCC 25923, 24 h); 62.5 µg/mL (≈ 140 µM) against Pichia kudriavzevii; 62.5 µg/mL (≈ 140 µM) against Escherichia coli [2] (ATCC 25922, 24 h); 125 µg/mL (≈ 279 µM) in the test with Bacillus subtilis [3]; 62.5 µg/mL (≈ 140 µM) against Staphylococcus aureus [4]; 125 µg/mL (≈ 279 µM) against Bacillus subtilis [5] (ATCC 6633, 24 h). In addition, the MIC against Candida albicans [6] was 62.5 µg/mL (≈ 140 µM); against Klebsiella pneumoniae [7], 62.5 µg/mL (≈ 140 µM); against Candida albicans [8], 62.5 µg/mL (≈ 140 µM); against Pseudomonas aeruginosa [9], 31.2 µg/mL (≈ 69.9 µM); in the test on Escherichia coli [10], 125 µg/mL (≈ 279 µM); against Pseudomonas aeruginosa [11], 15.6 µg/mL (≈ 34.9 µM). In the test on Klebsiella pneumoniae [12], this compound yielded an MIC of 62.5 µg/mL (≈ 140 µM).

These data come from ChEMBL document CHEMBL1154447, “Synthesis, antimicrobial activity, pharmacophore analysis of some new 2-(substitutedphenyl/benzyl)-5-[(2-benzofuryl)carboxamido]benzoxazoles” (2008).
